TNAP inh hiacc: human TNAP enzyme inhibitors, primary screen, biochemical, luminescent, high phosphate acceptor level, uHTS; purified TNAP, CDP-star luminescence, 1 M DEA; 200,000 tested, 0.03% active; Alkaline phosphatase, tissue-nonspecific isozyme (Homo sapiens), P05186; inhibition, % at 20 µM;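 active = over 50% inhibition of tissue-nonspecific alkaline phosphatase at 20 µM in the single-dose screen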;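 also: plate controls were DMSO wells for no effect and EDTA-quenched wells as full inhibition for full effect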
Target sequence (P05186 whole entry, looked up): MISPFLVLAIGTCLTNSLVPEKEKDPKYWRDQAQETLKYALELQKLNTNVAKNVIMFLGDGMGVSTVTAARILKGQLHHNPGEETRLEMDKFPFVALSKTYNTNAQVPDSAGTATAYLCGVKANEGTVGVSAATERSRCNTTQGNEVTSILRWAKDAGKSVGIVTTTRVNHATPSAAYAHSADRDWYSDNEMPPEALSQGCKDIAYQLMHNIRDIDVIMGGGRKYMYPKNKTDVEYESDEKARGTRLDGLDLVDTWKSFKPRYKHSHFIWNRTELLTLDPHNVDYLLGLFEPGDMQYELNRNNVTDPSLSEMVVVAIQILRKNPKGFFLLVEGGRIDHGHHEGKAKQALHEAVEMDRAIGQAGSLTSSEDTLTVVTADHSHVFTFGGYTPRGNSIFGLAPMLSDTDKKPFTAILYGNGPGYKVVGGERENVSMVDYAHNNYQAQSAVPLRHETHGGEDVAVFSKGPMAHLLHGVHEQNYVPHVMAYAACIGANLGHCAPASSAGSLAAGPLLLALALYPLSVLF
Lmaj promast: Leishmania major promastigote growth inhibition, primary screen; Leishmania major promastigotes, resazurin fluorescence viability; inhibition, % at 10 µM; AID 1063, 2008; 200,000 tested, 9% active; in the data active = inhibition above about 50%;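 also: promastigotes grown with compound for 44 hours at 28 °C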
TNAP inh no acc: human TNAP enzyme inhibitors, primary screen, biochemical, luminescent, no phosphate acceptor, uHTS. AID 1012, 2008. inhibition, % at 20 µM. purified TNAP, CDP-star luminescence, 30 min. Alkaline phosphatase, tissue-nonspecific isozyme (Homo sapiens), P05186. 200,000 tested, 0.26% active;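 active = tissue-nonspecific alkaline phosphatase inhibition above about 50% at 20 µM in the single-dose screen, limit read from the data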;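 also: 0% = DMSO negative control and 100% = EDTA positive control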
PTEN del growth: growth suppression of PTEN-null HCT116, primary screen, cell-based, CellTiter-Glo. HCT116 PTEN-null viability, 60 h; stronger effect = lower value. 140,000 tested, 1.2% active. viability, % at 10 µM. AID 827, 2007;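 active = viability at or below a set limit, 4 SD under the median of all tested compounds, cut at about 3.7% in these data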;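 also: PTEN knockout HCT116 line with beta catenin targeted HCT116 as companion control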
HCT116 bCat-KO: primary screen for growth suppressors in beta-catenin knockout HCT116 cells (colon tumor, human); HCT116 beta-catenin knockout viability, CellTiter-Glo, 60 h; stronger effect = lower value; viability, % at 10 µM; 140,000 tested, 1.5% active;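 active = viability at or under a set limit, the compound median less 4 SD, cut at about 6% in these data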;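 also: 0% = Hyamine 1622 control at 20 µM and 100% = untreated cell control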
TNAP act hiacc: TNAP activators at high phosphate acceptor level, primary screen, biochemical, luminescence, uHTS; Alkaline phosphatase, tissue-nonspecific isozyme (Homo sapiens), P05186; purified TNAP, CDP-star luminescence, 1 M DEA, 30 min; stronger effect = higher value; 0 = EDTA background, 1 = DMSO-only activity; activation factor at 20 µM; 200,000 tested, under 10 active;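 active = activation factor at least 2 at 20 µM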
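Control set: EDTA negative control, DMSO positive control / Assay system: human TNAP / Quantity: TNAP 1/800 final / Evaluation: TNAP activation factor scaled between EDTA and DMSO control wells / Measured by: luminescent substrate turnover signal / Compound dosing: one dose, 20 µM / Times: 30 min enzyme reaction at room temperature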
* hit, by the source's call. An excerpt weighted towards active compounds, which were near 9.6% of everything screened.

Cc1cccc(OCc2nnc(SCC(=O)Nc3cccc(C(=O)N4CCOCC4)c3)o2)c1C was read as TNAP inh hiacc -1, Lmaj promast -8, TNAP inh no acc -6, PTEN del growth 96, HCT116 bCat-KO 102 and TNAP act hiacc 1.
For COc1ccc(C(=O)NNc2ccccc2)cc1 the results were TNAP inh hiacc 2, Lmaj promast 92*, TNAP inh no acc -19, PTEN del growth 107, HCT116 bCat-KO 97 and TNAP act hiacc 1.
For Brc1ccc(OCCCCCN2CCOCC2)cc1 the results were TNAP inh hiacc 0, Lmaj promast 98*, TNAP inh no acc -10 and TNAP act hiacc 1.
Screening Cc1ccccc1OCCCC(=O)Nc1ccc2c(c1)OCO2 returned TNAP inh hiacc 0, Lmaj promast -4, TNAP inh no acc -9, PTEN del growth 71, HCT116 bCat-KO 82 and TNAP act hiacc 1.
Cc1nc2c(C(=O)NCc3cccs3)cnn2c(C)c1Cc1ccccc1 was read as TNAP inh hiacc -1, Lmaj promast 54*, TNAP inh no acc -14, PTEN del growth 92, HCT116 bCat-KO 97 and TNAP act hiacc 1.
For Cc1ccc(NS(=O)(=O)c2cc(NC(=O)c3ccc4c(c3)NC(=O)CS4)ccc2Cl)c(C)c1 the results were TNAP inh hiacc -4, Lmaj promast 87*, TNAP inh no acc -11 and TNAP act hiacc 1.
CCC1CCCCN1C(=O)COc1ccccc1NC(C)=O (stereo not given) was read as TNAP inh hiacc -3, Lmaj promast -2, TNAP inh no acc 0 and TNAP act hiacc 1.
CCOC(=O)c1cc2c(=O)n3ccccc3nc2n(C(C)C)c1=NC(=O)c1c(-c2c(F)cccc2Cl)noc1C was read as TNAP inh hiacc 6, Lmaj promast 99*, TNAP inh no acc -5, PTEN del growth 37, HCT116 bCat-KO 56 and TNAP act hiacc 0.9.
For O=C(O)CCC(=O)Nc1ccccc1C(=O)Nc1ccccc1 the results were TNAP inh hiacc -7, Lmaj promast -7, TNAP inh no acc -8, PTEN del growth 93, HCT116 bCat-KO 95 and TNAP act hiacc 1.1.
`COC(=O)C1SCC2C(=O)N(Cc3ccccc3)CC(=O)N21` (stereo not given) gave TNAP inh hiacc -3, Lmaj promast -6, TNAP inh no acc -6 and TNAP act hiacc 1.
For COc1cc(/C=C2\CCc3ccccc3C2=O)cc(OC)c1OC the results were TNAP inh hiacc 2, Lmaj promast 77*, TNAP inh no acc -4, PTEN del growth 1.7*, HCT116 bCat-KO 2.0* and TNAP act hiacc 1.
For Cc1ccc2[nH]c(C)c(CCNC(=O)C3CCCCC3C(=O)OCC(F)(F)F)c2c1 (stereo not given) the results were TNAP inh hiacc 0, Lmaj promast 43, TNAP inh no acc 11, PTEN del growth 96, HCT116 bCat-KO 88 and TNAP act hiacc 1.
CCN(CC)CCNc1ncnc2c1sc1nc(N3CCCC3)c3c(c12)CC(C)(C)OC3 was read as TNAP inh hiacc -2, Lmaj promast 100*, TNAP inh no acc 1 and TNAP act hiacc 1.
`CC(C)(C)C(=O)NC(Nc1cccc2cccnc12)C(Cl)(Cl)Cl` (stereo not given) gave TNAP inh hiacc -1, Lmaj promast 55*, TNAP inh no acc -6, PTEN del growth 52, HCT116 bCat-KO 49 and TNAP act hiacc 1.
Screening CC1(C(=O)CSc2nc3ccccc3[nH]2)CCC(=O)O1 (stereo not given) returned TNAP inh hiacc -3, Lmaj promast -2, TNAP inh no acc -10, PTEN del growth 100, HCT116 bCat-KO 88 and TNAP act hiacc 1.
For O=C(/C=C\c1ccco1)Oc1cccc2cccnc12 the results were TNAP inh hiacc -4, Lmaj promast 97*, TNAP inh no acc -9 and TNAP act hiacc 1.
O=C(Nc1ccc(F)cc1)Nc1cc(OCC(F)(F)F)cc(OCC(F)(F)F)c1 was read as TNAP inh hiacc -4, Lmaj promast 99*, TNAP inh no acc -2, PTEN del growth 3.7*, HCT116 bCat-KO 5.5* and TNAP act hiacc 1.
`Cc1cc(NC(=O)CSc2nc3ccsc3c(=O)n2CCCC(=O)NCCc2ccccc2)no1` gave TNAP inh hiacc -3, Lmaj promast 6, TNAP inh no acc -11 and TNAP act hiacc 1.
`O=C(CCc1ccc(S(=O)(=O)N2CCOCC2)cc1)Nc1nc(COc2ccccc2)cs1` gave TNAP inh hiacc -4, Lmaj promast 96*, TNAP inh no acc 1, PTEN del growth 38, HCT116 bCat-KO 49 and TNAP act hiacc 1.
Screening CCC[N+](CC#Cc1ccccc1)(CCC)CC(=O)c1ccc(Cl)cc1 returned TNAP inh hiacc 2, Lmaj promast 100*, TNAP inh no acc -11, PTEN del growth 68, HCT116 bCat-KO 74 and TNAP act hiacc 1.
`Cc1ccc(NC(=O)COC(=O)CCc2ccc(S(=O)(=O)N3CCOCC3)cc2)cc1F` gave TNAP inh hiacc -2, Lmaj promast -8, TNAP inh no acc -6 and TNAP act hiacc 1.
`C=CCOc1cccc(/C=N/NC(=O)CN(c2cc(Cl)ccc2OC)S(=O)(=O)c2ccc(C)c([N+](=O)[O-])c2)c1` gave TNAP inh hiacc -2, Lmaj promast 99*, TNAP inh no acc -23, PTEN del growth 72, HCT116 bCat-KO 70 and TNAP act hiacc 1.
For CC(=O)Nc1ccc(S(=O)(=O)NCC(=O)OCC(=O)NC(=O)C2CCCCC2)cc1 the results were TNAP inh hiacc -3, Lmaj promast -7, TNAP inh no acc -4, PTEN del growth 103, HCT116 bCat-KO 91 and TNAP act hiacc 1.
`O=[N+]([O-])c1ccc(NNC(=S)Nc2ccccc2)cc1` gave TNAP inh hiacc 16, Lmaj promast 53*, TNAP inh no acc 46, PTEN del growth 90, HCT116 bCat-KO 93 and TNAP act hiacc 0.8.
CCN1CCN(CCCN(Cc2ccco2)C(=S)Nc2ccc(C)c(Cl)c2)CC1 was read as TNAP inh hiacc 4, Lmaj promast 47, TNAP inh no acc -1 and TNAP act hiacc 1.
CC(=O)Nc1ccc(N2C(=O)CSC2c2c(F)cccc2Cl)cc1 (stereo not given) was read as TNAP inh hiacc -4, Lmaj promast -4, TNAP inh no acc -12, PTEN del growth 62, HCT116 bCat-KO 71 and TNAP act hiacc 1.
For CC(=O)c1cc2c(cc1NS(=O)(=O)c1ccc(F)cc1)OCO2 the results were TNAP inh hiacc -3, Lmaj promast -4, TNAP inh no acc -5 and TNAP act hiacc 1.
`CCCOC(=O)c1ccc(Oc2cn[nH]c2-c2ccc(OC)cc2O)cc1` gave TNAP inh hiacc -6, Lmaj promast 85*, TNAP inh no acc -18, PTEN del growth 47, HCT116 bCat-KO 47 and TNAP act hiacc 1.1.

Screening results as filed in PubChem.
